In ChEMBL document CHEMBL5661968, “Antitumor activity of ZSTK474, a new phosphatidylinositol 3-kinase inhibitor” (J Natl Cancer Inst, 2006):
Active and inactive are the calls of the source. The rule behind the calls is not given here.

How the values were obtained:
[1] = tested on: OVCAR-3; experiment: Induction of apoptosis in human OVCAR-3 cells assessed as increase in apoptotic cells at 10 uM measured after 48 hrs by propidium iodide staining based flow cytometric analysis; format: functional, cell-based
Summary of the method: (§1)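 Cells harvested, washed in ice-cold PBS, fixed in 70% ethanol, washed twice in ice-cold PBS, treated with RNase A (500 μg/mL) at 37 °C for 1 h, stained with propidium iodide (25 μg/mL); DNA content read by flow cytometry.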

[2] = tested on: A549; experiment: Downregulation of cyclin D1 expression in human A549 cells at 0.5 uM measured after 30 mins by Western blotting analysis; format: functional, cell-based
Summary of the method: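 A549 cells were lysed in Tris-HCl pH 7.4 buffer with NaF, pyrophosphate, Na3VO4, EDTA, aprotinin, PMSF, 0.5% NP-40 and 0.1% SDS. Lysates were run on SDS-PAGE and blotted to PVDF. Blots were probed with rabbit anti-cyclin D1 polyclonal (1:200), then HRP anti-rabbit IgG, and detected by ECL chemiluminescence.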

[3] = tested on: OVCAR-8; experiment: Growth inhibition of human OVCAR-8 cells measured after 48 hrs by sulforhodamine B assay; format: functional
Summary of the method: (§2)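 JFCR39 panel lines were grown in RPMI 1640 with 5% FBS, penicillin and streptomycin at 37 °C in 5% CO2. After 48 h of drug exposure, total cellular protein was measured by sulforhodamine B staining. GI50 was calculated by a previously described method.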

[4] = tested on: SNB-75; experiment: Growth inhibition of human SNB-75 cells measured after 48 hrs by sulforhodamine B assay; format: functional; summary of the method: as §2
[5] = tested on: MKN-74; experiment: Growth inhibition of human MKN74 cells measured after 48 hrs by sulforhodamine B assay; format: functional; summary of the method: as §2
[6] = tested on: MCF7; experiment: Growth inhibition of human MCF7 cells measured after 48 hrs by sulforhodamine B assay; format: functional; summary of the method: as §2
[7] = tested on: A549; experiment: Antitumor activity against human A549 cells xenografted in nude mouse assessed as inhibition of tumor growth at 400 mg/kg, po administered on day 0 to 13 except for day 3 and 10 measured after 14 days; format: functional, organism-based; settings: time 14.0 day
Summary of the method: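 Female BALB/c-background nude mice were implanted s.c. with 3 × 3 × 3 mm tumor fragments. At 100–300 mm3 tumor volume (day 0), groups of five were randomized and dosed orally at 400 mg/kg on days 0–13, skipping days 3 and 10. Caliper volume was (L×W2)/2, relative to day 0 (RTV). T/C% on day 14 = 100 × mean treated RTV / mean control RTV.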

[8] = tested on: HCT-15; experiment: Growth inhibition of human HCT-15 cells measured after 48 hrs by sulforhodamine B assay; format: functional; summary of the method: as §2
[9] = Residual PI3K activity in human A549 cell lysate at 1 uM preincubated with compound for 5 mins followed by [gamma-32p]-ATP addition measured after 20 mins by immunoprecipitation based liquid scintillation spectroscopic analysis relative to control; settings: A549, 25 min
[10] = tested on: DMS-114; experiment: Growth inhibition of human DMS-114 cells measured after 48 hrs by sulforhodamine B assay; format: functional; summary of the method: as §2
[11] = tested on: MKN-1; experiment: Growth inhibition of human MKN-1 cells measured after 48 hrs by sulforhodamine B assay; format: functional; summary of the method: as §2
[12] = tested on: NCI-H23; experiment: Growth inhibition of human NCI-H23 cells measured after 48 hrs by sulforhodamine B assay; format: functional; summary of the method: as §2
[13] = (§3) Inhibition of PI3K in human A549 cell lysate preincubated with compound for 5 mins followed by [gamma-32p]-ATP addition measured after 20 mins by immunoprecipitation based liquid scintillation spectroscopic analysis; format: subcellular
Summary of the method: (§4)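 PI3K immunoprecipitated with anti-p85 polyclonal antibody and protein G–agarose from A549 lysate (2–4 mg/mL protein), washed, suspended in buffer C (100 mM NaCl, 20 mM Tris pH 7.5) with 200 μg/mL phosphatidylinositol; compound preincubated 5 min at 25 °C; reaction started with [γ-32P]ATP (20 μM final) and 20 mM MgCl2, run 20 min at 25 °C; PI3P separated by TLC, counted by scintillation; activity as % of no-compound cpm.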

[14] = tested on: A549; experiment: as §3; format: subcellular; settings: dose 0.01-1 µM, time 25.0 min; summary of the method: as §4
[15] = target: Dual specificity mitogen-activated protein kinase kinase 1 (Homo sapiens) (UniProt Q02750); experiment: Inhibition of MEK1 phosphorylation at Ser-217/221 residues in human A549 cells measured after 3 hrs by immunoblotting analysis; settings: dose <= 2.0 µM
[16] = Toxicity in nude mouse xenografted with human A549 cells assessed as change in body weight at 400 mg/kg, po administered on day 0 to 13 except for day 3 and 10 measured after 28 days (reference value: 17 %); format: organism-based; settings: in vivo, 672 h, time 28 day
[17] = tested on: MKN-7; experiment: Growth inhibition of human MKN-7 cells measured after 48 hrs by sulforhodamine B assay; format: functional; summary of the method: as §2
[18] = target: Forkhead box protein O1 (Homo sapiens) (UniProt Q12778); experiment: Inhibition of FKHR phosphorylation at Thr-24 residue in human A549 cells measured after 3 hrs by immunoblotting analysis; format: cell-based; settings: dose <= 2.0 µM
Summary of the method: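 A549 cells treated over 0 to 2.0 μM; lysed in 10 mM Tris–HCl pH 7.4, 50 mM NaCl, NaF, pyrophosphate, vanadate, EDTA, protease inhibitors, 0.5% NP-40, 0.1% SDS; proteins resolved by SDS-PAGE, blotted to PVDF, probed with phospho-specific antibodies, HRP secondary, ECL detection.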

[19] = tested on: SK-OV-3; experiment: Growth inhibition of human SK-OV-3 cells measured after 48 hrs by sulforhodamine B assay; format: functional; summary of the method: as §2
[20] = tested on: DMS-273; experiment: Growth inhibition of human DMS-273 cells measured after 48 hrs by sulforhodamine B assay; format: functional; summary of the method: as §2
[21] = tested on: OVCAR-3; experiment: Growth inhibition of human OVCAR-3 cells measured after 48 hrs by sulforhodamine B assay; format: functional; summary of the method: as §2
[22] = target: Mitogen-activated protein kinase 3 (Homo sapiens) (UniProt P27361); experiment: Inhibition of ERK1 phosphorylation at Thr-202/Tyr-204 residues in human A549 cells measured after 3 hrs by immunoblotting analysis; settings: dose <= 2.0 µM
[23] = tested on: A549; experiment: Inhibition of AKT in human A549 cells at 0.5 uM measured after 5 mins by Western blotting analysis; format: cell-based
[24] = tested on: A549; experiment: Induction of cell cycle arrest in human A549 cells assessed as accumulation of cells at G1 phase at 10 uM incubated for 24 hrs by propidium iodide staining based flow cytometric analysis
[25] = tested on: OVCAR-3; experiment: Induction of apoptosis in human OVCAR-3 cells assessed as increase in chromatin condensation at 10 uM measured after 48 hrs by Hoechst 33342 staining based fluorescence microscopic analysis; format: functional, cell-based
Summary of the method: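 OVCAR3 cells grown 24 h in RPMI 1640 with 5% FBS, then 48 h with or without 10 μM compound; fixed in 1% glutaraldehyde in PBS at 4 °C for 24 h, stained with 167 μM Hoechst 33342, apoptotic cells scored by fluorescence microscopy.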

[26] = tested on: PC-3; experiment: Growth inhibition of human PC-3 cells measured after 48 hrs by sulforhodamine B assay; format: functional; summary of the method: as §2
[27] = tested on: NCI-H460; experiment: Growth inhibition of human NCI-H460 cells measured after 48 hrs by sulforhodamine B assay; format: functional; summary of the method: as §2
[28] = tested on: A549; experiment: Induction of apoptosis in human A549 cells assessed as increase in apoptotic cells at 10 uM measured after 48 hrs by propidium iodide staining based flow cytometric analysis; format: functional, cell-based; summary of the method: as §1

Chain of Dual specificity mitogen-activated protein kinase kinase 1 (Homo sapiens) (Q02750 whole entry): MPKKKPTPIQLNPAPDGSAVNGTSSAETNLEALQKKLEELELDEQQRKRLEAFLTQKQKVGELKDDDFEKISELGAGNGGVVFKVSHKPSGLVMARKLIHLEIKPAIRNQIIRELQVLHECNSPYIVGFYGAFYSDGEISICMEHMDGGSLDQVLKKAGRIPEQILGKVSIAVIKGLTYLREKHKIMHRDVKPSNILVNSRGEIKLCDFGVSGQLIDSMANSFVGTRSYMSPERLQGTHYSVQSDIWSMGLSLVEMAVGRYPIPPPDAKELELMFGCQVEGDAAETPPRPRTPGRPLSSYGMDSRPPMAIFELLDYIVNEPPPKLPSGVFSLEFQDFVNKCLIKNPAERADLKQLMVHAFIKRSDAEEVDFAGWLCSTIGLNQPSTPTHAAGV
Chain of Mitogen-activated protein kinase 3 (Homo sapiens) (P27361 whole entry): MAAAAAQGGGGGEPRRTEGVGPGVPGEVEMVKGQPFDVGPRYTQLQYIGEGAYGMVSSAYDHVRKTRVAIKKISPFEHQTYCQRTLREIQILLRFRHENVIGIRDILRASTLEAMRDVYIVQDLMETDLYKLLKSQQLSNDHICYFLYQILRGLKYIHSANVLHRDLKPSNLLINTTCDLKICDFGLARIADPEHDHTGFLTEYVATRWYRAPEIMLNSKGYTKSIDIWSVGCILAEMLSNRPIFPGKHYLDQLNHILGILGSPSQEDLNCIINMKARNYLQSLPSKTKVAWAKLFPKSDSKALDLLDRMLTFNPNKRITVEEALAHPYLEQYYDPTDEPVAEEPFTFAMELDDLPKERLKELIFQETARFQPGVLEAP
Chain of Forkhead box protein O1 (Homo sapiens) (Q12778 whole entry): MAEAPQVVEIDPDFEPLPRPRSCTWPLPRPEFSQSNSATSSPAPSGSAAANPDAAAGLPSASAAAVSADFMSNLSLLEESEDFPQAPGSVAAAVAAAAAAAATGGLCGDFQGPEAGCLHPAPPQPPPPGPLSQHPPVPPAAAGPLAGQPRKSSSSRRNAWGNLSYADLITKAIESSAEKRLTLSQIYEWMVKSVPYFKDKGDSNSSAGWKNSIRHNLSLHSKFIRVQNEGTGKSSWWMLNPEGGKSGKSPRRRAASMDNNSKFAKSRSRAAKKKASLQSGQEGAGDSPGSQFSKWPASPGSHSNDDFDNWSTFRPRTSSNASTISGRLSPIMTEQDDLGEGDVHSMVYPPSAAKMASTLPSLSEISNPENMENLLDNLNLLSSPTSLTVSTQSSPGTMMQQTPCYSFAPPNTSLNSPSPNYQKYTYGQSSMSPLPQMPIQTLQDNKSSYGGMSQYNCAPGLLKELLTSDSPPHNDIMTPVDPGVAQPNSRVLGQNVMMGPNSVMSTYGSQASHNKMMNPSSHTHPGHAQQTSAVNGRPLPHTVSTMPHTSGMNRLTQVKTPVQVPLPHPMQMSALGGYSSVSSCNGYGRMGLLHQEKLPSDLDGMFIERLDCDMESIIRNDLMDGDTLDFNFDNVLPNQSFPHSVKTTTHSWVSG

GI50 [3]: 1050 nM
GI50 [5]: 617 nM
GI50 [6]: 45.7 nM
GI50 [8]: 513 nM
GI50 [11]: 224 nM
GI50 [12]: 339 nM
IC50 [13]: 37 nM
Activity [14]: Dose-Dependent Effect
inhibition [15]: inactive
GI50 [17]: 1320 nM
inhibition [18]: Dose-Dependent Effect
GI50 [19]: 331 nM
GI50 [21]: 91.2 nM
inhibition [22]: inactive
GI50 [26]: 38 nM
GI50 [27]: 468 nM
SMILES: FC(F)c1nc2ccccc2n1-c1nc(N2CCOCC2)nc(N2CCOCC2)n1 [ZSTK-474]
Activity [1]: Active
Activity [2]: Active
GI50 [4]: 45.7 nM
Activity [7]: Active
level, % of control at 1 µM [9]: 4.7%
GI50 [10]: 295 nM
Activity [16]: 0%
GI50 [20]: 224 nM
inhibition [23]: inactive
Activity [24]: Active
Activity [25]: Active
Activity [28]: inactive
